Experimental data from ChEMBL document CHEMBL1121798, “Puromycin analogues. Effect of aryl-substituted puromycin analogues on the ribosomal peptidyltransferase reaction” (J Med Chem, 1981).
Calls of active or inactive are those of the source. No cut-off for these calls is given here.

How the values were obtained:
Escherichia coli [1] = test: Vmax in the peptidyltransferase reaction; type: functional
Method in brief: (§1)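 E. coli ribosomes (washed, 2.78 A260 units) loaded with Ac[14C]Phe-tRNA (21 pmol) in 100 mM Tris-Cl pH 7.5, 100 mM NH4Cl, 15 mM Mg(OAc)2, 0.65 mM DTT, 1.2 mM GTP, FWR, poly(U), 28 °C for 8 min. Analogue then added as acceptor. Radiolabelled product counted and blank-corrected. Duplicates at five substrate concentrations. Km/Vmax from double-reciprocal plots by Wilkinson analysis.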

Escherichia coli [2] = test: Michaelis constant (Km) in the peptidyltransferase reaction; type: functional; method in brief: as §1
Escherichia coli [3] = test: Compound was evaluated for the substrate activity in the peptidyltransferase reaction of Escherichia coli ribosomes.
Escherichia coli [4] = test: Michaelis constant (Km) in the peptidyltransferase reaction; Inactive; type: functional; method in brief: as §1

With `CC(=O)Nc1ccc(CC(N)C(=O)NC2C(CO)OC(n3cnc4c(N(C)C)ncnc43)C2O)cc1` (stereo unspecified) the Vmax (Escherichia coli [1]) was 0.45 pmol/min, the Km (Escherichia coli [2]) was 256 µM and the Substrate efficiency (Escherichia coli [3]) was 23.7%.
Work on `CCCC(=O)Nc1ccc(CC(N)C(=O)NC2C(CO)OC(n3cnc4c(N(C)C)ncnc43)C2O)cc1` (stereo unspecified) yielded a Vmax (Escherichia coli [1]) of 0.53 pmol/min, a Km (Escherichia coli [2]) of 367 µM and a Substrate efficiency (Escherichia coli [3]) of 19.5%.
With `CN(C)c1ncnc2c1ncn2C1OC(CO)C(NC(=O)C(N)Cc2ccc(NC(=O)CBr)cc2)C1O` (stereo unspecified) the Km (Escherichia coli [4]) was “inactive”.
In the case of `CN(C)c1ncnc2c1ncn2C1OC(CO)C(NC(=O)C(N)Cc2ccc([N+](=O)[O-])cc2)C1O` (stereo unspecified), the Vmax (Escherichia coli [1]) is reported as 0.39 pmol/min, the Km (Escherichia coli [2]) is reported as 255 µM and the Substrate efficiency (Escherichia coli [3]) is reported as 20.7%.
Compound `CN(C)c1ncnc2c1ncn2C1OC(CO)C(NC(=O)C(N)Cc2ccc(N)cc2)C1O` (stereo unspecified) has a Vmax (Escherichia coli [1]) of 0.79 pmol/min, a Km (Escherichia coli [2]) of 120 µM and a Substrate efficiency (Escherichia coli [3]) of 89%.
Compound `COc1ccc(C[C@H](N)C(=O)N[C@H]2[C@@H](O)[C@H](n3cnc4c(N(C)C)ncnc43)O[C@@H]2CO)cc1` has a Vmax (Escherichia coli [1]) of 0.99 pmol/min, a Km (Escherichia coli [2]) of 134 µM and a Substrate efficiency (Escherichia coli [3]) of 100%.
